{"source": "ChEMBL document CHEMBL4699593", "about": "“Identification of 2,4-Disubstituted Imidazopyridines as Hemozoin Formation Inhibitors with Fast-Killing Kinetics and In Vivo Efficacy in the Plasmodium falciparum NSG Mouse Model” (J Med Chem, 2020)", "key": {"[1]": {"experiment": "Dose normalized AUC (0 to 24 hrs) in Plasmodium falciparum 3D70087/N9 infected NSG mouse at 200 mg/kg, po by LC-MS/MS analysis", "type": "ADME, organism-based", "settings": "in vivo", "summary_of_the_method": "(§1)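 Oral (PO) dosing of NSG (NODscidIL2Rγnull) mice infected with P. falciparum. Cmax and AUC0–24 are taken from the infected-mouse PK analysis and are also expressed divided by dose.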"}, "[2]": {"tested_on": "Plasmodium falciparum", "experiment": "Antimalarial activity against asexual blood stage Plasmodium falciparum assessed as time required to show 99.9% reduction of parasitemia at 10 times IC50", "type": "functional"}, "[3]": {"experiment": "Drug metabolism in mouse blood assessed as N-demethylation by LC-MS/MS analysis", "type": "ADME, tissue-based"}, "[4]": {"experiment": "Terminal half life in Balb/C mouse at 2 mg/kg, iv by LC-MS/MS analysis", "type": "ADME, organism-based", "settings": "in vivo, read-out: beta t1/2 (converted)", "summary_of_the_method": "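Healthy Balb/c mice were given the compound i.v. or orally. Parameters come from non-compartmental analysis: AUC from 0 h to t_last, blood clearance, volume at steady state, terminal half-life, Tmax. Oral bioavailability F is derived from the i.v. and p.o. data.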"}, "[5]": {"experiment": "Dose normalized AUC (0 to 24 hrs) in Plasmodium falciparum 3D70087/N9 infected NSG mouse at 50 mg/kg, po by LC-MS/MS analysis", "type": "ADME, organism-based", "settings": "in vivo", "summary_of_the_method": "as §1"}, "[6]": {"tested_on": "Plasmodium falciparum", "experiment": "Antiplasmodial activity against multidrug-resistant asexual blood stage Plasmodium falciparum K1 strain assessed as reduction in parasite growth after 72 hrs by NBT reagent based LDH assay", "type": "functional, organism-based", "settings": "K1, 72 h", "summary_of_the_method": "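Asexual blood-stage K1 (multidrug-resistant) parasites were read out by the parasite lactate dehydrogenase (pLDH) assay. […] Most individual values varied less than 2× (maximum 3×).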"}, "[7]": {"tested_on": "Plasmodium falciparum", "experiment": "Antiplasmodial activity against multidrug-sensitive asexual blood stage Plasmodium falciparum NF54 strain assessed as reduction in parasite growth after 72 hrs by NBT reagent based LDH assay", "type": "functional, organism-based", "settings": "NF54, 72 h"}, "[8]": {"experiment": "AUC (0 to 24 hrs) in Plasmodium falciparum 3D70087/N9 infected NSG mouse at 15 mg/kg, po by LC-MS/MS analysis", "type": "ADME, organism-based", "set-up": "time < 24 hr, route oral, dose 15 mg/kg", "settings": "in vivo", "summary_of_the_method": "as §1"}, "[9]": {"tested_on": "hERG", "experiment": "Selectivity index, ratio of IC50 for inhibition of human ERG by patch clamp method to IC50 for antiplasmodial activity against multidrug-sensitive asexual blood stage Plasmodium falciparum NF54", "type": "toxicity", "settings": "read-out: Ratio IC50"}, "[10]": {"experiment": "Drug recovery in mouse urine by LC-MS/MS analysis", "type": "ADME, tissue-based", "settings": "in vivo"}, "[11]": {"experiment": "Dose normalized AUC (0 to 24 hrs) in Plasmodium falciparum 3D70087/N9 infected NSG mouse at 5 mg/kg, po by LC-MS/MS analysis", "type": "ADME, organism-based", "settings": "in vivo", "summary_of_the_method": "as §1"}, "[12]": {"experiment": "Dose normalized Cmax in Plasmodium falciparum 3D70087/N9 infected NSG mouse at 1.5 mg/kg, po by LC-MS/MS analysis", "type": "ADME, organism-based", "settings": "in vivo", "summary_of_the_method": "as §1"}, "[13]": {"experiment": "Ratio of unbound average drug concentration in Balb/c mouse at 20 mg/kg, po measured at 24 hrs to IC50 for antiplasmodial activity against multidrug-sensitive Plasmodium falciparum NF54 asexual blood stage assessed as reduction in parasite growth after 72 hrs by LDH assay", "type": "organism-based", "settings": "in vivo"}, "[14]": {"experiment": "Cmax in Balb/C mouse at 20 mg/kg, po by LC-MS/MS analysis", "type": "ADME, organism-based", "set-up": "route oral, dose 20 mg/kg", "settings": "in vivo", "summary_of_the_method": "(§2)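 Healthy Balb/c mice dosed i.v. or orally. Parameters come from non-compartmental analysis of compound concentration over time. […] Clearance is blood clearance (CL_b).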"}, "[15]": {"tested_on": "Plasmodium berghei", "experiment": "Antiplasmodial activity against luciferase-expressing Plasmodium berghei sporozoites liver stage infected in human HepG2 cells expressing GFP-CD81 fusion protein incubated for 48 hrs by luciferase reporter gene based bioluminescence assay", "type": "functional, organism-based", "settings": "HepG2, 48 h", "summary_of_the_method": "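Liver-stage activity was measured in vitro with rodent P. berghei sporozoites. Values are the mean of 3 technical replicates from the luciferase assay; individual values varied less than 2×.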"}, "[16]": {"experiment": "AUC (0 to t) in Balb/C mouse at 20 mg/kg, po by LC-MS/MS analysis", "type": "ADME, organism-based", "set-up": "dose 20 mg/kg", "settings": "in vivo", "summary_of_the_method": "as §2"}, "[17]": {"experiment": "Lipophilicity, log D of compound at pH 6", "type": "physicochemical", "settings": "buffer"}, "[18]": {"tested_on": "Plasmodium falciparum", "experiment": "Antiplasmodial activity against early stage (I to III) Plasmodium falciparum NF54 gametocytes at 5 uM incubated for 48 hrs under hypoxia condition by luciferase reporter gene assay relative to control", "type": "functional"}, "[19]": {"experiment": "Tmax in Plasmodium falciparum 3D70087/N9 infected NSG mouse at 5 mg/kg, po by LC-MS/MS analysis", "type": "ADME, organism-based", "settings": "in vivo", "summary_of_the_method": "(§3)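 P. falciparum-infected NSG mice received escalating single oral doses of 1.5, 5, 15, 50 and 100 mg/kg.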"}, "[20]": {"experiment": "AUC (0 to 24 hrs) in Plasmodium falciparum 3D70087/N9 infected NSG mouse at 5 mg/kg, po by LC-MS/MS analysis", "type": "ADME, organism-based", "set-up": "time < 24 hr, route oral, dose 5 mg/kg", "settings": "in vivo", "summary_of_the_method": "as §1"}, "[21]": {"experiment": "AUC (0 to 24 hrs) in Plasmodium falciparum 3D70087/N9 infected NSG mouse at 50 mg/kg, po by LC-MS/MS analysis", "type": "ADME, organism-based", "set-up": "time < 24 hr, route oral, dose 50 mg/kg", "settings": "in vivo", "summary_of_the_method": "as §1"}, "[22]": {"tested_on": "Plasmodium falciparum", "experiment": "Antiplasmodial activity against early ring-stage synchronized Plasmodium falciparum assessed as increase in free heme after 32 hrs by Giemsa-staining based haemocytometric counting method", "type": "functional, organism-based", "summary_of_the_method": "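Whole-parasite cell fractionation assay run as a dose response. Free heme and hemozoin were measured intracellularly across increasing compound concentrations.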"}, "[23]": {"experiment": "Tmax in Plasmodium falciparum 3D70087/N9 infected NSG mouse po by LC-MS/MS analysis", "settings": "in vivo"}, "[24]": {"experiment": "Dose normalized AUC (0 to 24 hrs) in Balb/c mouse at 20 mg/kg, po by LC-MS/MS analysis", "type": "ADME, organism-based", "settings": "in vivo", "summary_of_the_method": "as §2"}, "[25]": {"experiment": "Tmax in Plasmodium falciparum 3D70087/N9 infected NSG mouse at 15 mg/kg, po by LC-MS/MS analysis", "type": "ADME, organism-based", "settings": "in vivo", "summary_of_the_method": "as §3"}, "[26]": {"experiment": "Cmax in Plasmodium falciparum 3D70087/N9 infected NSG mouse at 100 mg/kg, po by LC-MS/MS analysis", "type": "ADME, organism-based", "set-up": "route oral, dose 100 mg/kg", "settings": "in vivo", "summary_of_the_method": "as §1"}, "[27]": {"experiment": "AUC in Plasmodium falciparum infected NSG mouse at 62 mg/kg, po by LC-MS/MS analysis", "type": "ADME, organism-based", "set-up": "dose 62 mg/kg", "settings": "in vivo"}, "[28]": {"experiment": "AUC (0 to 24 hrs) in Plasmodium falciparum 3D70087/N9 infected NSG mouse at 100 mg/kg, po by LC-MS/MS analysis", "type": "ADME, organism-based", "set-up": "time < 24 hr, route oral, dose 100 mg/kg", "settings": "in vivo", "summary_of_the_method": "as §1"}, "[29]": {"tested_on": "Plasmodium falciparum", "experiment": "Antimalarial activity against asexual blood stage Plasmodium falciparum assessed as reduction in parasitemia by measuring log parasite reduction ratio at 10 times IC50", "type": "functional"}, "[30]": {"experiment": "AUC (0 to t) in Balb/C mouse at 2 mg/kg, iv by LC-MS/MS analysis", "type": "ADME, organism-based", "set-up": "dose 2 mg/kg", "settings": "in vivo", "summary_of_the_method": "as §2"}, "[31]": {"tested_on": "Plasmodium falciparum", "experiment": "Antimalarial activity against Plasmodium falciparum 3D70087/N9 infected in NOD-SCID IL2Rgamma null mouse assessed as parasitemia at 50 mg/kg, po qd administered for 4 days measured on day 6 post-infection by microscopy based flow cytometry", "type": "functional, organism-based", "settings": "time 4.0 day", "summary_of_the_method": "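NSG mice were infected with P. falciparum and given oral compound once daily for 4 days at 50 mg/kg, starting three days after inoculation. Parasitemia was followed to day 6 post-infection against the limit of detection.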"}, "[32]": {"experiment": "Dose normalized Cmax in Plasmodium falciparum 3D70087/N9 infected NSG mouse at 200 mg/kg, po by LC-MS/MS analysis", "type": "ADME, organism-based", "settings": "in vivo", "summary_of_the_method": "as §1"}}, "note": "pIC50: −log10 of the molar value. Active and inactive are the calls of the source. The calls are words filed in the database; no cut-off is given here."}
{"compound": "CN1CCN(CC2CCN(c3nccc4[nH]c(-c5cc(F)cc(F)c5)nc34)CC2)CC1", "values": [{"measurement": "AUC/dose", "setting": "[1]", "value": 62, "unit": "µM·kg·min/mg"}, {"measurement": "Time", "setting": "[2]", "value": 31, "unit": "h"}, {"measurement": "Drug metabolism", "setting": "[3]", "value": "Metabolite_Detected"}, {"measurement": "half-life", "setting": "[4]", "value": 23.1, "unit": "h"}, {"measurement": "AUC/dose", "setting": "[5]", "value": 57, "unit": "µM·kg·min/mg"}, {"measurement": "pIC50", "setting": "[6]", "value": 7.39}, {"measurement": "pIC50", "setting": "[7]", "value": 7.64}, {"measurement": "AUC", "setting": "[8]", "value": 969, "unit": "µM·min"}, {"measurement": "selectivity ratio", "setting": "[9]", "value": "> 1300"}, {"measurement": "Drug recovery", "setting": "[10]", "value": "Active"}, {"measurement": "AUC/dose", "setting": "[11]", "value": 34, "unit": "µM·kg·min/mg"}, {"measurement": "Cmax/dose", "setting": "[12]", "value": 0.03, "unit": "µM·kg/mg"}, {"measurement": "Ratio", "setting": "[13]", "value": 4.5}, {"measurement": "Cmax", "setting": "[14]", "value": 1.5, "unit": "µM"}, {"measurement": "pIC50", "setting": "[15]", "value": 4.85}, {"measurement": "AUCt", "setting": "[16]", "value": 20, "unit": "µM·h"}, {"measurement": "logD", "setting": "[17]", "value": 0.4}, {"measurement": "inhibition at 5 µM", "setting": "[18]", "value": "< 50", "unit": "%"}, {"measurement": "Tmax", "setting": "[19]", "value": 2.5, "unit": "h"}, {"measurement": "AUC", "setting": "[20]", "value": 170, "unit": "µM·min"}, {"measurement": "AUC", "setting": "[21]", "value": 2856, "unit": "µM·min"}, {"measurement": "Activity", "setting": "[22]", "value": "inactive"}, {"measurement": "Tmax", "setting": "[23]", "value": 4, "unit": "h"}, {"measurement": "AUC/dose", "setting": "[24]", "value": 60, "unit": "µM·kg·min/mg"}, {"measurement": "Tmax", "setting": "[25]", "value": 6, "unit": "h"}, {"measurement": "Cmax", "setting": "[26]", "value": 6.68, "unit": "µM"}, {"measurement": "AUC", "setting": "[27]", "value": 58.3, "unit": "µM·h"}, {"measurement": "AUC", "setting": "[28]", "value": 5142, "unit": "µM·min"}, {"measurement": "Ratio", "setting": "[29]", "value": 4.9}, {"measurement": "AUCt", "setting": "[30]", "value": 2.42, "unit": "µM·h"}, {"measurement": "Activity", "setting": "[31]", "value": "Below limit of detection"}, {"measurement": "Cmax/dose", "setting": "[32]", "value": 0.06, "unit": "µM·kg/mg"}]}
